Test results from ChEMBL document CHEMBL1255220, “Synthesis and antitumor effect in vitro and in vivo of substituted 1,3-dihydroindole-2-ones” (J Med Chem, 2010).
Activity calls are given as the source filed them. The rule behind the calls is not given here.

What was measured:
PC-3 [1] = assay: Cytotoxicity against human PC3 cells after 72 hrs by WST-1 assay; assay type: functional, cell-based
In short: (§1)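 Cells seeded at 3×10³/well; next day serially diluted compound added in triplicate; 72 h at 37 °C, 5% CO₂. Viable cells measured with WST-1 reagent (1 h), absorbance 450 nm minus 690 nm reference. IC50 is mean ± SD of at least two experiments run in triplicate. MCF-7 grown in DMEM, PC3 in RPMI, each with 10% serum.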

MCF7 = assay: Cytotoxicity against human MCF7 cells after 72 hrs by WST-1 assay; assay type: functional, cell-based; in short: as §1
[2] = Therapeutic index, ratio of MTD in rat to ED50 for antitumor activity against human PC3 cells xenografted in rat; assay type: cell-based, PC-3; conditions: in vivo, read-out: TI
In short: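 PC3 human prostate cancer cells (1e7, grown in RPMI + 10% FBS, suspended in PBS + Matrigel) were implanted sc in female nude rats (NIHRNU-M) or nude mice (NMRI/nude), with iv dosing 3×/week. Rat MTD came from a single iv dose. Effective rat doses were estimated from mouse xenografts using a mouse-to-rat conversion factor of 0.5. Index = rat toxic dose / rat effective dose.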

MDA-MB-468 = assay: Cytotoxicity against human MDA-MB-468 cells; assay type: functional, cell-based
[3] = Half life in mouse at 5 mg/kg, iv; assay type: ADME, organism-based; parameters: dose 5 mg/kg, route intravenous; conditions: in vivo
In short: (§2)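 Compound given as single iv dose to mice or rats. Plasma samples prepared by protein precipitation with acetonitrile containing 1 μg/mL internal standard (3:1 v/v). Analysed by UPLC-MS/MS on a C18 reversed-phase column at 40 °C with an acetonitrile–0.05% formic acid gradient. Half-life and AUC (h ng/mL) derived from the plasma levels.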

PC-3 [4] = assay: Antitumor activity against human PC3 cells xenografted in sc dosed NMRI mouse assessed as tumor regression dose; assay type: functional
In short: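 1e7 PC3 cells (grown in RPMI + 10% FBS) in PBS/Matrigel 1:1 injected sc into female NMRI nude mice or female NIH-RNU nude rats. Compound dosed iv three times per week. Tumour regression dose recorded. Rat effective doses were estimated from mouse xenografts using a 0.5 mouse-to-rat conversion factor.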

[5] = AUC in mouse at 5 mg/kg, iv; assay type: ADME, organism-based; parameters: dose 5 mg/kg, route intravenous; conditions: plasma; in short: as §2
[6] = Toxicity in iv dosed rat assessed as maximum tolerated dose; conditions: in vivo
MDA-MB-231 = assay: Cytotoxicity against human MDA-MB-231 cells; assay type: functional, cell-based
PC-3 [7] = assay: Antitumor activity against human PC3 cells xenografted in sc dosed rat assessed as tumor regression dose; assay type: functional
[8] = biological target: Eukaryotic translation initiation factor 2 subunit 1 (Homo sapiens) (UniProt P05198); assay: Inhibition of eIF2alpha autophosphorylation in human A2780 cells; assay type: cell-based
Chain of Eukaryotic translation initiation factor 2 subunit 1 (Homo sapiens) (P05198 whole entry): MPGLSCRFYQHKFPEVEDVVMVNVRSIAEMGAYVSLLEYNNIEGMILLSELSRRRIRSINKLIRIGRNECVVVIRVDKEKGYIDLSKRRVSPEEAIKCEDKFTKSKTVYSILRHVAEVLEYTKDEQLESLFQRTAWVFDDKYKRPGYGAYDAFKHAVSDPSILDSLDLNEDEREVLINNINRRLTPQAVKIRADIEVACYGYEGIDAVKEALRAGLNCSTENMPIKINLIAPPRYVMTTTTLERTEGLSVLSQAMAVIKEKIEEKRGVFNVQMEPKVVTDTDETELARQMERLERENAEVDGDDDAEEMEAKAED
In short: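 MCF-7 (DMEM) and A2780 (RPMI 1640) cells, together with sublines made resistant by culture in rising concentrations of the parent oxindole, were treated with compound for 4 and 24 h respectively. Lysates (20 μg protein) separated by SDS-PAGE and blotted onto nitrocellulose. Phospho-eIF2α read by western blot: milk block, primary antibody overnight at 4 °C, HRP secondary antibody.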

[9] = biological target: Eukaryotic translation initiation factor 2 subunit 1 (Homo sapiens) (UniProt P05198); assay: Induction of eIF2alpha phosphorylation in human MCF7 cells
[10] = AUC in rat at 10 mg/kg, iv; assay type: ADME, organism-based; parameters: dose 10 mg/kg, route intravenous; conditions: plasma; in short: as §2
[11] = Half life in rat at 10 mg/kg, iv; assay type: ADME, organism-based; parameters: dose 10 mg/kg, route intravenous; conditions: in vivo; in short: as §2
[12] = AUC in rat at 2.5 mg/kg, iv; assay type: ADME, organism-based; parameters: dose 2.5 mg/kg, route intravenous; conditions: plasma; in short: as §2
[13] = Half life in rat at 2.5 mg/kg, iv; assay type: ADME, organism-based; parameters: dose 2.5 mg/kg, route intravenous; conditions: in vivo; in short: as §2
[14] = Half life in rat at 5 mg/kg, iv; assay type: ADME, organism-based; parameters: dose 5 mg/kg, route intravenous; conditions: in vivo; in short: as §2
[15] = AUC in rat at 5 mg/kg, iv; assay type: ADME, organism-based; parameters: dose 5 mg/kg, route intravenous; conditions: plasma; in short: as §2

Work on `COc1ccc2c(c1C)NC(=O)[C@]2(c1ccc(O)cc1)C1CCCCCC1` yielded an IC50 (PC-3 [1]; Homo sapiens, PC-3, 72 h) of 2 nM and an IC50 (MCF7; Homo sapiens, MCF7, 72 h) of 0.48 nM.

In the case of `COc1ccc2c(c1C)NC(=O)[C@@]2(c1ccc(O)cc1)C1CCCCCC1`, the IC50 (PC-3 [1]; Homo sapiens, PC-3, 72 h) is reported as over 1000 nM and the IC50 (MCF7; Homo sapiens, MCF7, 72 h) is reported as over 1000 nM.

In the case of `O=C1Nc2c(ccc(F)c2F)C1(c1ccc(O)cc1)c1ccc(O)cc1`, the selectivity ratio [2] is reported as 0.4, the IC50 (MDA-MB-468) is reported as 20 nM and the half-life [3] is reported as 1.7 h. It also gave an IC50 (PC-3 [1]; Homo sapiens, PC-3, 72 h) of 699 nM, an IC50 (MCF7; Homo sapiens, MCF7, 72 h) of 20 nM and an Activity (PC-3 [4]) of 5 mg/kg. For the same molecule, the AUC [5] was 6770 ng·h/mL, the MTD [6] was 1 mg/kg and the IC50 (MDA-MB-231) was over 3000 nM.

With `O=C1Nc2c(C(F)(F)F)cccc2C1(c1ccc(O)cc1)C1CCCCCC1` (racemic) the selectivity ratio [2] was 4, the Activity (PC-3 [7]) was over 20 mg/kg and the IC50 (PC-3 [1]; Homo sapiens, PC-3, 72 h) was 91 nM. It also gave an IC50 (MCF7; Homo sapiens, MCF7, 72 h) of 9.7 nM, an Activity (PC-3 [4]) of 20 mg/kg and an MTD [6] of 40 mg/kg.

With `O=C1Nc2c(C(F)(F)F)cccc2C1(c1ccc(O)cc1)n1ccnc1` (racemic) the inhibition [8] was “inactive”, the IC50 (PC-3 [1]; Homo sapiens, PC-3, 72 h) was over 1000 nM and the IC50 (MCF7; Homo sapiens, MCF7, 72 h) was over 1000 nM. The induction [9] was “inactive”.

Molecule `Cc1cc(C)c2c(c1)C(c1ccc(O)cc1)(c1ccc(F)cc1)C(=O)N2` (racemic) has an IC50 (PC-3 [1]; Homo sapiens, PC-3, 72 h) of 209 nM and an IC50 (MCF7; Homo sapiens, MCF7, 72 h) of 40 nM.

For `Cc1cc(C)c2c(c1)C(c1ccc(O)cc1)(C1CCCCCC1)C(=O)N2` (racemic), the IC50 (PC-3 [1]; Homo sapiens, PC-3, 72 h) was over 1000 nM and the IC50 (MCF7; Homo sapiens, MCF7, 72 h) was over 1000 nM.

Work on `Cc1cc(F)cc2c1NC(=O)C2(c1ccc(O)cc1)C1CCCCCC1` (racemic) yielded an IC50 (PC-3 [1]; Homo sapiens, PC-3, 72 h) of over 1000 nM and an IC50 (MCF7; Homo sapiens, MCF7, 72 h) of over 1000 nM.

For `Cc1ccc2c(c1C)NC(=O)C2(c1ccc(O)cc1)C1CCCCCC1` (racemic), the IC50 (PC-3 [1]; Homo sapiens, PC-3, 72 h) was over 1000 nM and the IC50 (MCF7; Homo sapiens, MCF7, 72 h) was 19 nM.

`Cc1c(F)ccc2c1NC(=O)C2(c1ccc(O)cc1)C1CCCCCC1` (racemic) showed an IC50 (PC-3 [1]; Homo sapiens, PC-3, 72 h) of 30 nM and an IC50 (MCF7; Homo sapiens, MCF7, 72 h) of 20 nM.

`Cc1c(Cl)ccc2c1NC(=O)C2(c1ccc(O)cc1)C1CCCCCC1` (racemic) showed an IC50 (PC-3 [1]; Homo sapiens, PC-3, 72 h) of 150 nM and an IC50 (MCF7; Homo sapiens, MCF7, 72 h) of 51 nM.

`Cc1ccc2c(c1Cl)NC(=O)C2(c1ccc(O)cc1)C1CCCCCC1` (racemic) showed an IC50 (PC-3 [1]; Homo sapiens, PC-3, 72 h) of 17 nM and an IC50 (MCF7; Homo sapiens, MCF7, 72 h) of 2.8 nM.

Molecule `COc1ccc2c(c1C)NC(=O)C2(c1ccc(O)cc1)c1ccc(F)cc1` (racemic) has a selectivity ratio [2] of 3, an Activity (PC-3 [7]) of under 10 mg/kg and an IC50 (PC-3 [1]; Homo sapiens, PC-3, 72 h) of 9 nM. For the same molecule, the AUC [10] was 3950 ng·h/mL, the half-life [11] was 1.5 h and the IC50 (MCF7; Homo sapiens, MCF7, 72 h) was 6.3 nM. It also gave an Activity (PC-3 [4]) of 10 mg/kg and an MTD [6] of 15 mg/kg.

`COc1ccc2c(c1C)NC(=O)C2(c1ccc(O)cc1)C1CCCC1` (racemic) gave an IC50 (PC-3 [1]; Homo sapiens, PC-3, 72 h) of 111 nM and an IC50 (MCF7; Homo sapiens, MCF7, 72 h) of 1 nM.

`COc1ccc2c(c1C)NC(=O)C2(c1ccc(O)cc1)C1CCCCC1` (racemic) gave an IC50 (PC-3 [1]; Homo sapiens, PC-3, 72 h) of 28 nM and an IC50 (MCF7; Homo sapiens, MCF7, 72 h) of 14 nM.

`O=C1Nc2c(ccc(F)c2F)C1(c1ccccc1)c1ccc(O)cc1` (racemic) gave an IC50 (PC-3 [1]; Homo sapiens, PC-3, 72 h) of 8.9 nM and an IC50 (MCF7; Homo sapiens, MCF7, 72 h) of 7.1 nM.

For `O=C1Nc2c(ccc(F)c2F)C1(c1ccc(O)cc1)c1ccc(F)cc1` (racemic), the selectivity ratio [2] was 2, the Activity (PC-3 [7]) was under 2.5 mg/kg and the half-life [3] was 2.1 h. It also gave an IC50 (PC-3 [1]; Homo sapiens, PC-3, 72 h) of 8.6 nM, an IC50 (MCF7; Homo sapiens, MCF7, 72 h) of 2.6 nM and an Activity (PC-3 [4]) of 2.5 mg/kg. It also gave an AUC [12] of 2530 ng·h/mL, a half-life [13] of 0.8 h and an AUC [5] of 1910 ng·h/mL. It also gave an MTD [6] of 2.5 mg/kg.

In the case of `COc1ccc2c(c1C)NC(=O)C2(c1ccc(O)cc1)C1CCCCCC1` (racemic), the selectivity ratio [2] is reported as 7, the inhibition [8] is reported as “inactive” and the Activity (PC-3 [7]) is reported as 10 mg/kg. The IC50 (PC-3 [1]; Homo sapiens, PC-3, 72 h) was 12 nM, the AUC [10] was 5760 ng·h/mL and the half-life [11] was 1.5 h. For the same molecule, the IC50 (MCF7; Homo sapiens, MCF7, 72 h) was 4.7 nM, the induction [9] was “inactive” and the Activity (PC-3 [4]) was 20 mg/kg. The MTD [6] was 70 mg/kg.

For `COc1ccc(C2(c3ccc(O)cc3)C(=O)Nc3c2ccc(F)c3F)cc1` (racemic), the IC50 (PC-3 [1]; pc-3) was 2.2 nM and the IC50 (MCF7; mcf7) was 6.3 nM.

In the case of `Cc1ccc(C2(c3ccc(O)cc3)C(=O)Nc3c2ccc(F)c3F)cc1` (racemic), the IC50 (PC-3 [1]; Homo sapiens, PC-3, 72 h) is reported as 0.8 nM and the IC50 (MCF7; Homo sapiens, MCF7, 72 h) is reported as 1.7 nM.

`O=C1Nc2c(ccc(F)c2F)C1(c1ccc(O)cc1)C1CCCCC1` (racemic) showed a half-life [14] of 1.1 h, a selectivity ratio [2] of 2 and an Activity (PC-3 [7]) of under 10 mg/kg. For the same molecule, the half-life [3] was 1.6 h, the IC50 (PC-3 [1]; pc-3) was 32 nM and the IC50 (MCF7; mcf7) was 13 nM. For the same molecule, the Activity (PC-3 [4]) was 10 mg/kg, the AUC [5] was 3550 ng·h/mL and the MTD [6] was 10 mg/kg. It also gave an AUC [15] of 1350 ng·h/mL.

`CCOc1ccc(C2(c3ccc(O)cc3)C(=O)Nc3c2ccc(F)c3F)cc1` (racemic) gave an IC50 (PC-3 [1]; Homo sapiens, PC-3, 72 h) of 24 nM and an IC50 (MCF7; Homo sapiens, MCF7, 72 h) of 11 nM.
